Assay type in all cases: biochemical
The target in test [1] is T1, truncated PRMT3 (residues 211–531) (Homo sapiens, UniProt O60678). As to the kind of experiment: PRMT3 steady-state kinetics, radioactive filter-binding methylation assay. A digest of the protocol: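 E. coli-expressed His-tagged PRMT3 (residues 211–531) was used. Reactions in 50 mM HEPES pH 8, 10 mM NaCl, 0.5 mM EDTA, 0.5 mM DTT contained 0.25–8 μM N-acetylated H4(1–20) peptide (unmodified, K5me or K5ac). Products were P81 filter-bound, washed with NaHCO3 pH 9 and scintillation-counted. Rates (product/[E] per min) were fitted to the Hill or Michaelis-Menten equation, at least duplicate.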
T1 sequence (O60678 211-531): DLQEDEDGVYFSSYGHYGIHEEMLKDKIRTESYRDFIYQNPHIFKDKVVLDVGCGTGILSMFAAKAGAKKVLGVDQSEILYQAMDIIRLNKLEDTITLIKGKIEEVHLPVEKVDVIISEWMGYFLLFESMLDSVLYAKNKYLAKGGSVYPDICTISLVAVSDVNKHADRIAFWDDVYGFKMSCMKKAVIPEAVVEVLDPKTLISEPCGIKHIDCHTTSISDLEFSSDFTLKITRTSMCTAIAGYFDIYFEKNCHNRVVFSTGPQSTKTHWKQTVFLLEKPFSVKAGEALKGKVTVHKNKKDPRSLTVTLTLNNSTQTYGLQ

Test [2] addresses T2, PRMT8 (Homo sapiens, UniProt Q9NR22). As to the kind of experiment: PRMT8 steady-state kinetics, radioactive filter-binding methylation assay. Conditions: 0.05 μM PRMT8, 15 μM [14C]-SAM, 35 min, 30 °C; data not shown. A digest of the protocol: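 Recombinant His-tagged PRMT8 was expressed in E. coli BL21(DE3) and Ni-NTA purified. Reactions were run in 50 mM HEPES pH 8, 10 mM NaCl, 0.5 mM EDTA, 0.5 mM DTT with 0.25–16 μM N-acetylated H4(1–20) peptide (unmodified, K5me or K5ac), initiated with enzyme. They were isopropanol-quenched, P81 filter-bound, washed with NaHCO3 pH 9 and scintillation-counted against [14C]-SAM reference. Rates were Hill-fitted, at least duplicate.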

In test [3] the target is T1, truncated PRMT3 (residues 211–531). As to the kind of experiment: PRMT3 single-point radioactive methylation assay. Conditions: 0.05 μM PRMT3, 5 μM [14C]-SAM, 10 μM peptide, 30 °C, 35 min.
Test [4] has as its target human recombinant PRMT1 (Homo sapiens, UniProt Q99873). As to the kind of experiment: PRMT1 single-point radioactive methylation assay. Conditions: compared with the unmodified peptide.
Test [5] addresses T2, PRMT8. As to the kind of experiment: PRMT8 single-point radioactive methylation assay. The conditions noted are these: compared with the unmodified peptide.

T2 sequence (Q9NR22 whole entry): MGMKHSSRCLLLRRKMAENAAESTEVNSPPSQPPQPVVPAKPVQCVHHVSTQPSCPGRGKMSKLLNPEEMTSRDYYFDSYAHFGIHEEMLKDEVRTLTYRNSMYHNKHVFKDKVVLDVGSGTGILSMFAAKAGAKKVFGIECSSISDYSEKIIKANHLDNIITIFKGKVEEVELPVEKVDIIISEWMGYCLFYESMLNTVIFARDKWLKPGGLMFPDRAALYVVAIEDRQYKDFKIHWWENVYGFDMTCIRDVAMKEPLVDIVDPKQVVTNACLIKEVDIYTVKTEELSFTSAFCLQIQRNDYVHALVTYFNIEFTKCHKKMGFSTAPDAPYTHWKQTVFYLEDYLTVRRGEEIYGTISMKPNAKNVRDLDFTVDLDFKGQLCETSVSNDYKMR
Sequence of human recombinant PRMT1 (Q99873 whole entry): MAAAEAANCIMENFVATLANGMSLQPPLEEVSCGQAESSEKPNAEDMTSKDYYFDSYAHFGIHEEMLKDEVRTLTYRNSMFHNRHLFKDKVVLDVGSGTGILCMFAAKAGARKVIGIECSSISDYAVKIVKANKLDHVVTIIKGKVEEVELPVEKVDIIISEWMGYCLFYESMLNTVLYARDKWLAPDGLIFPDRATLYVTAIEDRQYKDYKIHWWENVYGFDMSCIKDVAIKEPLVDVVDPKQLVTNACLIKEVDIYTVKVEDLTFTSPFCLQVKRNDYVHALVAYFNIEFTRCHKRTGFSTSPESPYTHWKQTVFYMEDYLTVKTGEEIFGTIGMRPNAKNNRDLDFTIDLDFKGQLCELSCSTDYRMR

For the substance “Ac-SGRGKmeGGKGLGKGGAKRHRK [Ac-H4(1-20)K5me]”, the “peptide concentration above which substrate inhibition appeared” value in test [1] (0.05 μM PRMT3, 15 μM [14C]-SAM, 35 min, 30 °C, data not shown) was “above 8 μM”; in test [2], “above 4 μM”. Besides, the “increase of kcat in comparison to Ac-H4(1-20)” value in test [1] (PRMT3, Hill fit) is 3 fold. In addition, in test [1] (PRMT3, kcat/K0.5), the “catalytic efficiency higher than Ac-H4(1-20)” value was approximately 4 fold. Besides, in test [3], the “increase in arginine methylation in comparison to Ac-H4(1-20)” value is recorded as “over 5 fold”.
On to “Ac-H4(1-21): N-terminally acetylated histone H4 peptide, residues 1-21”, for which the “effect of the modification on arginine methylation by PRMT1” value in test [4] is “did not strongly affect arginine methylation”. For the same substance, in test [5], the “effect of the modification on arginine methylation by PRMT8” value is listed as “did not strongly affect arginine methylation”.
On to “Ac-SGRGKacGGKGLGKGGAKRHRK [Ac-H4(1-20)K5ac]”, for which, in test [1] (PRMT3, Hill fit), the “increase of K0.5 in comparison to Ac-H4(1-20)” value turned out to be 2 fold.

These data come from PMC5776680 (Biochemistry, 2017).
